# Assay results of several laboratories.
# Each line is one published result; the experiments were not run side by side.
# CDK4: Cyclin-dependent kinase 4 (CDK4, Homo sapiens, UniProt P11802)
# CDK4 with cyclin D1: Cyclin-dependent kinase 4, with cyclin D1 (CDK4, Homo sapiens, UniProt P11802)
# CDK4 with cyclin D3: Cyclin-dependent kinase 4, with cyclin D3 (CDK4, Homo sapiens, UniProt P11802)
Structure (SMILES),target,read-out,mode,technique,tested at,measurement,value
O=C(c1ccc(Cl)c(Cl)c1)[C@H]1Cc2c(cc([N+](=O)[O-])cc2[N+](=O)[O-])[C@H](O)[C@]12C(=O)Nc1ccccc12,CDK4,cell-free assay,inhibitor,TR-FRET,1 µM,inhibition,18.5%
CS(=O)(=O)CCNCc1ccc(-c2ccc3ncnc(Nc4ccc(OCc5cccc(F)c5)c(Cl)c4)c3c2)o1,CDK4 with cyclin D1,cell-free assay,,,0.5 µM,remaining signal,94.8%
Nc1nc(Nc2ccc(S(N)(=O)=O)cc2)sc1C(=O)c1ccccc1[N+](=O)[O-],CDK4,enzyme activity,inhibitor,,0.1 µM,inhibition,87%
CN(CCCC(F)(F)F)c1nccc(-c2cnn3ncccc23)n1,CDK4,binding,,,1 µM,remaining binding,100%
COc1ccc(C(=O)[C@H]2Cc3c(cc([N+](=O)[O-])cc3[N+](=O)[O-])[C@H](O)[C@]23C(=O)Nc2ccccc23)cc1,CDK4,cell-free assay,inhibitor,TR-FRET,1 µM,inhibition,18.4%
CN(C)c1nccc(-c2cnn3ncccc23)n1,CDK4 with cyclin D1,binding,,,1 µM,remaining binding,100%
CCOCCn1cc(C(=O)Nc2ccc(-n3nc(-c4cccnc4)cc3C(F)(F)F)cn2)ccc1=O,CDK4,cell-free assay,,competition with immobilised ligand,1 µM,remaining binding,87%
CN(c1nccc(-c2cnn3ncccc23)n1)C1CC1,CDK4 with cyclin D1,binding,,,1 µM,remaining binding,100%
COc1ccc(OC)c2c(=S)c3ccccc3[nH]c12,CDK4 with cyclin D1,cell-free assay,,,0.5 µM,remaining signal,93.5%
O=C(Nc1cccnn1)N1CC(C/C=C/c2cncc(Oc3ccc(C(F)(F)F)cn3)n2)C1,CDK4 with cyclin D1,cell-free assay,,competition with immobilised ligand,1 µM,remaining binding,75%
Cc1sc(C(=O)NC2COC2)cc1-n1cc(NC(=O)Nc2c(F)cccc2Cl)cn1,CDK4 with cyclin D3,enzyme activity,inhibitor,,10 µM,remaining activity,96.5%
O=C1NC(=O)c2cc(Nc3ccc(F)cc3)c(Nc3ccc(F)cc3)cc21,CDK4 with cyclin D3,cell-free assay,,,0.5 µM,remaining signal,99%
COc1cc(-c2cn(C3CCc4c(F)cccc4N(CC(F)(F)F)C3=O)nn2)ccc1-n1cnc(C)c1 (stereo not drawn),CDK4 with cyclin D3,cell-free assay,,competition with immobilised ligand,1 µM,remaining binding,100%
CC(C)(C)c1nc(-c2cccc(NS(=O)(=O)c3c(F)cccc3F)c2F)c(-c2ccnc(N)n2)s1,CDK4 with cyclin D3,enzyme activity,inhibitor,radiometric,1 µM,remaining activity,119%
CCC(=N\O)/C(C)=C/c1ccc(F)cc1,CDK4 with cyclin D3,cell-free assay,,competition with immobilised ligand,1 µM,remaining binding,74%
Cc1cc(NC(=O)c2cccc3cc(-c4cccc5[nH]nc(N)c45)ccc23)ccc1F,CDK4 with cyclin D3,enzyme activity,inhibitor,,0.1 µM,activity vs control,89%
O=C(c1ccccc1)[C@H]1Cc2c(cc([N+](=O)[O-])cc2[N+](=O)[O-])[C@@H](O)[C@@]12C(=O)Nc1ccccc12,CDK4,cell-free assay,inhibitor,TR-FRET,1 µM,inhibition,39.5%
COc1ccc2cc(OCC3(C(=O)O)CN(C(=O)c4ccc(F)cc4)C3)ccc2c1,CDK4 with cyclin D3,cell-free assay,,competition with immobilised ligand,1 µM,remaining binding,100%
